From PubChem BioAssay
RGS4 pot = RGS4 potentiators or activators, primary screen, cell-based, HEK293 M3R inducible RGS4, calcium flux. carbachol calcium flux Fluo4; active compounds read low. B-score at 10 µM. 0.92% of 310,000 active;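 active = B-score of the integrated calcium signal more than 4 SD below the library mean, with starting fluorescence not abnormally high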;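 also: negative B-score means reduced calcium response which marks RGS4 activation or potentiation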
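Material: Inducible-RGS4 HEK293 cells carrying M3 receptor; also added: carbachol at ECmax as muscarinic agonist stimulus; incubation: compound preincubation 20 min at room temperature before agonist; signal: Fluo4-AM (2 µM) calcium-flux fluorescence, kinetic read; measure: integrated calcium ratio converted to B score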
MrgX1 agonist = agonists of human MrgX1 receptor, primary screen, HEK293 cells, Fluo-4 calcium flux | Fluo-4 calcium fluorescence, agonist mode; active compounds read high | Mas-related G-protein coupled receptor member X1 (Homo sapiens), Q96LB2 | AID 588627, 2011 | B-score at 10 µM | 0.44% of 310,000 active;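 active = calcium response B-score plate-corrected fluorescence ratio at least 3 library SD, with starting fluorescence B-score inside 5 SD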
Target sequence (Q96LB2 whole entry, looked up): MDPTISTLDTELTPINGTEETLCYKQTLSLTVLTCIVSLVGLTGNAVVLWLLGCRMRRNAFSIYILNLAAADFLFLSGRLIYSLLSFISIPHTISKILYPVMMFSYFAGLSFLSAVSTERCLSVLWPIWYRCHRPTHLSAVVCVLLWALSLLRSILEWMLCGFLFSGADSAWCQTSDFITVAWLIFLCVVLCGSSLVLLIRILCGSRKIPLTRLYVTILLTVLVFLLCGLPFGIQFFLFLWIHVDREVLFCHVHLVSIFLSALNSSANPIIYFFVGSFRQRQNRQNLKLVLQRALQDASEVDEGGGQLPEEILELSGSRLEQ
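times = overnight plating, then 30 min 37 °C plus 30 min room-temperature dye loading | assay system = stable human MrgX1 HEK293 cell line | input = fifteen thousand cells per well | signal = kinetic calcium dye fluorescence, Fluo-4 NW | dosing = compound delivered in addition one of three | read-out = B-scored fluorescence response ratio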
MrgX1 antag = antagonists of human MrgX1 receptor, primary screen, HEK293 cells, Fluo-4 calcium flux; BAM8-22 antagonism; active compounds read low; B-score at 10 µM; 1.3% of 310,000 active;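 active = calcium-response B-score plate-corrected more than 3 library SD below zero, starting fluorescence within 5 deviations, no agonist response on first addition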;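 also: peak minus trough fluorescence over baseline after final BAM8-22 challenge near maximal dose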
RGS4 inh = RGS4 inhibitors, primary screen, cell-based, HEK293 M3R inducible RGS4, calcium flux | Regulator of G-protein signaling 4 (Homo sapiens), P49798 | Fluo-4 calcium flux; active compounds read high; triggered by carbachol at its EC20 | B-score at 10 µM | 0.45% of 310,000 active;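 active = B-score, a plate-corrected calcium signal, over three deviations above library mean, with baseline fluorescence within five deviations of library mean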;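 also: RGS4 expression induced by doxycycline in cells with stable M3 receptor; B-score is computed from the integrated fluorescence ratio over baseline after carbachol; higher B-score means a larger calcium signal and so more RGS4 inhibition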
Target sequence (P49798 whole entry, looked up): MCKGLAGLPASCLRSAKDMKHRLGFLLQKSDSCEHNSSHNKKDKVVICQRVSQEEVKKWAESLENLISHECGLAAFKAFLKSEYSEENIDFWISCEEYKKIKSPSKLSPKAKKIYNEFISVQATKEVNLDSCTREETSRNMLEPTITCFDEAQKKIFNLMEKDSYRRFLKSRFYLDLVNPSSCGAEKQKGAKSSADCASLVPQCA
MrgX1 PAM = positive allosteric modulators of MrgX1, primary screen, HEK293 cells, Fluo-4 calcium flux | FDSS; active compounds read high | Mas-related G-protein coupled receptor member X1 (Homo sapiens), Q96LB2 | AID 588675, 2011 | B-score at 10 µM | 0.63% of 310,000 active;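 active = plate-corrected calcium response at least 3 library SD above typical, normal starting fluorescence, not activating the receptor alone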;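 also: compound read alongside a low EC10 to EC30 dose of BAM8-22 agonist; peak minus trough fluorescence over baseline measured at the second addition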
RGS4 activ val = reduced carbachol calcium response, RGS4-induced M3R cells, confirmation, RGS4 activator project, cell-based, HEK293 M3R/RGS4 inducible, calcium flux, duplicate; shares compounds with RGS4 pot; carbachol calcium flux Fluo4; inhibition, % at 10 µM; 89% of 1,100 active; AID 602282, 2012;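 active = inhibition above 3 SD of the buffer control wells, cut at about 41% in these data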;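 also: signal is the integrated peak-minus-minimum Fluo4 fluorescence over baseline ratio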
RGS4 act ctr = RGS4 activator counter-screen hit in non-induced cells | shares compounds with RGS4 pot | HEK293 M3R non-induced RGS4, Fluo4 calcium flux; after carbachol challenge at its EC90 | inhibition, % at 10 µM | 82% of 1,100 active | AID 602283;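 active = inhibition exceeding 3 SD of buffer-only control wells, cut at about 26% in these data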;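 also: percent drop in integrated peak-minus-baseline over baseline Fluo4 ratio after carbachol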
* marks the source's active call; other numbers are inactive results; i = inactive; nt = not tested or not shown. Shown are actives, neighbours in structure and some others; about 3.5% of the full set was active somewhere.

SMILES | RGS4 pot | MrgX1 agonist | MrgX1 antag | RGS4 inh | MrgX1 PAM | RGS4 activ val | RGS4 act ctr
CC(C)n1cc([C@@H]2C[C@H]3CN(Cc4cccc(Cl)c4)C(=O)[C@]34CCCN24)cn1 | -7.6* | i | i | i | i | 46* | 84*
O=C(COc1ccccc1)Nc1ccccc1N1CCCCC1 | i | i | i | i | i | nt | nt
CN1CCN(C2=Cc3cc(Cl)ccc3Sc3cc(F)ccc32)CC1 | -8* | i | i | i | i | 92* | 91*
Cc1cccc(N2CCN(C(=O)n3ccnc3)CC2)c1C | i | i | i | i | i | nt | nt
CCNCc1ccc(OCc2cccs2)c(OCC)c1 | -8.9* | i | i | i | i | 62* | 0
Cc1ccc(CN2CCC(c3cc(-c4cccs4)n[nH]3)CC2)cc1 | -17* | i | i | i | i | 91* | 68*
O=C(COC(=O)c1ccc(O)cc1)Nc1ccc(OC(F)F)cc1 | i | i | i | i | i | nt | nt
COc1ccc(OC)c2sc(NC(=O)CCS(=O)(=O)c3ccccc3)nc12 | i | i | i | i | i | nt | nt
CCCN(Cc1ccc(N(C)C)cc1)CC1CC1 | i | i | i | i | i | nt | nt
CN1CCN(C(=O)c2ccc(COc3ccc(C(C)(C)C)cc3)o2)CC1 | -7.7* | i | i | i | i | 90* | 41*
CCOC(=O)C(=CNc1cc(Cl)c(-c2ccco2)c(Cl)c1)C(=O)OCC | -7.8* | i | i | i | i | 82* | 84*
CCc1ccc(OCC(=O)N2CCN=C2c2ccccc2)cc1 | -8.6* | i | i | i | i | 0 | 0
CC(NC(=O)c1ccc(C23CC4CC(CC(C4)C2)C3)cc1)C(=O)O (centres undefined) | i | i | i | i | i | nt | nt
O=C(Nc1ccccc1)C1=C[C@H](c2ccc(Br)cc2)C[C@H](OCc2ccc(CO)cc2)O1 | i | i | i | i | i | nt | nt
COc1cccc(NC(=O)CN(C)C(=O)c2cc(-c3cccc(Br)c3)nc3ccccc23)c1 | -9.5* | i | i | i | i | 84* | 28*
O=c1c2cc(Br)ccc2nc2n1CCCCC2 | -8.9* | i | i | i | i | 80* | 30*
CCOC(=O)Nc1ccc2c(c1)N(C(=O)C(C)N1CCCC1)c1ccccc1CC2 (centres undefined) | -7.9* | i | i | i | i | 86* | 84*
COC(=O)Cn1c(=O)n(CCc2ccccc2)c(=O)c2c3c(sc21)CCCC3 | -7.8* | i | i | i | i | 92* | 89*
c1ccc(COc2ccc(OCCCN3CCCC3)cc2)cc1 | -11* | i | i | i | i | 94* | 57*
COc1ccc(CCNC(=O)C(=O)NCC2CCCN2S(=O)(=O)c2ccccc2)cc1 (centres undefined) | -12* | i | i | i | i | 88* | 54*
Cc1nn(CCO)c2ncc(C(=O)c3cc(Cl)ccc3O)cc12 | i | i | i | i | i | nt | nt
CN(Cc1ccccc1)S(=O)(=O)c1ccc(NS(=O)(=O)Cc2ccccc2)cc1 | -8.8* | i | i | i | i | 85* | 57*
CCN(CC)CC(=O)N1CCCC(N2CCN(c3cccc(C(F)(F)F)c3)CC2)C1 (centres undefined) | i | i | i | i | i | nt | nt
COc1ccc(C(=O)N=c2sc3c(C)ccc(OC)c3n2C)cc1OC | -7.7* | i | i | i | i | 86* | 50*
CC1=C(c2ccccc2)SC2=NCCN21 | -9.7* | i | i | i | i | 75* | 31*
SMILES | RGS4 pot | MrgX1 agonist | MrgX1 antag | RGS4 inh | MrgX1 PAM | RGS4 activ val | RGS4 act ctr
CC12CCC(C(=O)Nc3nccs3)(OC1=O)C2(C)C (centres undefined) | i | i | i | i | i | nt | nt
CCOC(=O)[C@H]1[C@H]2COc3ccccc3[C@@H]2N2C(=O)c3c(C)cc(C)cc3NC(=O)[C@@]12C | nt | i | i | nt | i | nt | nt
O=C(NCCc1ccc(F)cc1)C(=O)NCC1CCCN1S(=O)(=O)c1ccccc1 (centres undefined) | -9.3* | i | i | i | i | 90* | 68*
N#Cc1ccsc1NC(=O)CN1C(=O)NC2(CCCCC2)C1=O | i | i | i | i | i | nt | nt
COc1cc(C(=O)Nc2nnc(SC)s2)c([N+](=O)[O-])cc1OC | i | i | i | i | i | nt | nt
O=C(CN(Cc1ccc(F)cc1)C(=O)CNS(=O)(=O)c1ccccc1)NCc1ccco1 | i | i | i | i | i | nt | nt
O=C(Nc1ccc(F)cc1Cl)C1=COCCO1 | i | i | i | i | i | nt | nt
O=C(COc1ccc(Cl)cc1Cl)Nc1ccc(CN2CCOCC2)cc1 | i | i | i | i | i | nt | nt
COc1ccccc1CCNC(=O)C(=O)NCC1CCCN1S(=O)(=O)c1ccccc1 (centres undefined) | -11* | i | -4.5* | i | i | 80* | 84*
CN1CCN(C(=O)CCCN2C(=O)/C(=C/c3ccccc3)SC2=S)CC1 | i | i | i | i | i | nt | nt
O=[N+]([O-])c1ccccc1S(=O)(=O)Oc1ccc(/C=N/n2cnnc2)cc1 | i | i | i | i | i | nt | nt
CCc1cccc(C)c1NS(=O)(=O)Cc1ccccc1 | i | i | i | i | i | nt | nt
Cc1cccc(C(=O)Nc2cccc3c2CCCC3)c1 | i | i | i | i | i | nt | nt
Cc1ccn(CC(=O)NC2CC(C)(C)Cc3c2cnn3-c2ccc(F)cc2)n1 (centres undefined) | i | i | i | i | i | nt | nt
CNS(=O)(=O)c1ccc(NC(=O)c2ccccn2)cc1 | i | i | i | i | i | nt | nt
CCOc1ccc(-n2cc(-c3ccccc3)c3c(N4CCOCC4)ncnc32)cc1 | -8.2* | i | i | i | i | 62* | 0
